The values that follow come from PubChem BioAssay AID2648 (Johns Hopkins Ion Channel Center, 2010).

Hit rate of the full screen: of about 310,000 compounds, about 1,100 (0.35%) were called active.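 The calls were made as follows: active = fluorescence ratio B-score, a plate-corrected score, at least three library SD, with initial intensity B-score within 5 SD; inactive = the rest.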 The entries come from a sample that favours actives as a whole.

In this test the target is Potassium voltage-gated channel subfamily KQT member 1 (Homo sapiens) (UniProt P51787). The test can be described thus: potentiators or activators of KCNQ1 channel, primary screen, cell-based, thallium flux, high-throughput (AID 2648). The conditions noted are these: CHO-K1 KCNQ1, thallium flux FluxOR fluorescence, at 10 µM; hits give high values. In a few lines: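 Schedule – 37 °C overnight plating, 90-min dark dye load, 20-min compound pretreatment · System – stable KCNQ1 CHO-K1 line · Probe or stimulus – thallium- and potassium-containing depolarizing buffer · Measured by – kinetic FluxOR fluorescence, 10 s baseline plus 110 s post-stimulus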
Sequence of Potassium voltage-gated channel subfamily KQT member 1 (Homo sapiens) (P51787 whole entry, looked up): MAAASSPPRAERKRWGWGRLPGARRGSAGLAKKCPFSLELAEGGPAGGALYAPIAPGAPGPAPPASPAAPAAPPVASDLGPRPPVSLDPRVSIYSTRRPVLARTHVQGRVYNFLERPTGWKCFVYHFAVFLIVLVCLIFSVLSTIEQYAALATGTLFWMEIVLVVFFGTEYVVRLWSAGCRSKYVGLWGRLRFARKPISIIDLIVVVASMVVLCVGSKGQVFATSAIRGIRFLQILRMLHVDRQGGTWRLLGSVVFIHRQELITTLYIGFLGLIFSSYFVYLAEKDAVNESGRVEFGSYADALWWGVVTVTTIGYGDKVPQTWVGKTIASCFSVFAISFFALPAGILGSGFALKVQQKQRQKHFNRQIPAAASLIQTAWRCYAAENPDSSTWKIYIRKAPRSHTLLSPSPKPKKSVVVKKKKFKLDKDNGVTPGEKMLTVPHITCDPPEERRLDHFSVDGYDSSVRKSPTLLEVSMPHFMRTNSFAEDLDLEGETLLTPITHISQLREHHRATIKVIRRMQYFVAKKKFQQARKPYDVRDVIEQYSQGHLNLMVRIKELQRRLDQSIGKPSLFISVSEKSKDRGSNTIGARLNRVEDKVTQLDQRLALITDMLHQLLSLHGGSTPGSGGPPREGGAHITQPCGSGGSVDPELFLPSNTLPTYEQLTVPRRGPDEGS
`COc1cc(-n2c(=S)[nH]c3ccc(C)cc3c2=O)c(Cl)cc1Cl`: the B-score was 8 (active).

In the case of `CC(Cc1ccccc1)NC=O` (stereo not given), the B-score result is “inactive”.

Take `Cc1ccc2c(c1)C1CN(C)CCC1N2C(=O)Cn1nnc(-c2ccccc2F)n1` (stereo not given): the B-score entry was “inactive”.

`CCN(CC)C(=O)c1ccc(NC(=O)c2sccc2-c2ccccc2)cc1`: the B-score result was “inactive”.

For `C/C=C/CC1(CC)C(=O)NC(=S)NC1=O`, the B-score result was “inactive”.
